The text below walks through data of ChEMBL document CHEMBL4130342, “New semi-synthetic analogs of oleuropein show improved anticancer activity in vitro and in vivo” (Eur J Med Chem, 2017).

In the assay the test system is SK-BR-3. The assay can be described thus: Antiproliferative activity against human SKBR3 cells after 72 hrs by MTT reduction assay. The format is functional, cell-based. As to conditions: SK-BR-3, 72 h. The essentials: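 MTT reduction assay; adherent lines left to adhere overnight, suspension lines (HL-60, K562) seeded on the day. […] Incubation was 72 h at 37°C, with MTT added for the last 4 h. OD read at 545 nm (reference 690 nm). IC50 from 100(A0-A)/A0=50; means ± SD of 3 independent experiments.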
With `C/C=C1/[C@H](O[C@@H]2O[C@H](CO)[C@@H](O)[C@H](O)[C@H]2O)OC=C(C(=O)OC)[C@H]1CC(=O)O`, the IC50 was greater than 15 µM.
With `C/C=C1/[C@H](O[C@@H]2O[C@H](COC(C)=O)[C@@H](OC(C)=O)[C@H](OC(C)=O)[C@H]2OC(C)=O)OC=C(C(=O)O)[C@H]1CC(=O)O`, the IC50 is greater than 20 µM.
Take `C/C=C1/[C@H](O[C@@H]2O[C@H](CO)[C@@H](O)[C@H](O)[C@H]2O)OC=C(C(=O)OC)[C@H]1CC(=O)OCCc1ccc(OC)c(OC)c1`: the IC50 is greater than 15 µM.
To `C=C(C)CCOC(=O)C[C@@H]1C(C(=O)OC)=CO[C@@H](O[C@@H]2O[C@H](COC(C)=O)[C@@H](OC(C)=O)[C@H](OC(C)=O)[C@H]2OC(C)=O)/C1=C/C` belongs greater than 15 µM; to `C/C=C1/[C@H](O[C@@H]2O[C@H](COC(C)=O)[C@@H](OC(C)=O)[C@H](OC(C)=O)[C@H]2OC(C)=O)OC=C(C(=O)OC)[C@H]1CC(=O)O`, greater than 15 µM.
To `C/C=C1/[C@H](O[C@@H]2O[C@H](COC(C)=O)[C@@H](OC(C)=O)[C@H](OC(C)=O)[C@H]2OC(C)=O)OC=C(C(=O)O)[C@H]1CC(=O)OCCCCCCCCCCCCCCCC` belongs greater than 20 µM; to `C/C=C1/[C@H](O[C@@H]2O[C@H](COC(C)=O)[C@@H](OC(C)=O)[C@H](OC(C)=O)[C@H]2OC(C)=O)OC=C(C(=O)OC)[C@H]1CC(=O)OCCC1CCCCC1`, greater than 15 µM; to `C/C=C1/[C@H](O[C@@H]2O[C@H](CO)[C@@H](O)[C@H](O)[C@H]2O)OC=C(C(=O)OC)[C@H]1CC(=O)OCC` (stereo in doubt), greater than 15 µM.
As for `C/C=C1/[C@H](O[C@@H]2O[C@H](CO)[C@@H](O)[C@H](O)[C@H]2O)OC=C(C(=O)O)[C@H]1CC(=O)OC` (stereo in doubt), the IC50 is greater than 20 µM.
In turn, `C/C=C1/[C@H](O[C@@H]2O[C@H](COC(C)=O)[C@@H](OC(C)=O)[C@H](OC(C)=O)[C@H]2OC(C)=O)OC=C(C(=O)OC)[C@H]1CC(=O)OCCc1ccc(OC)cc1` (stereo in doubt) displayed an IC50 greater than 20 µM.
To `C/C=C1/[C@H](O[C@@H]2O[C@H](COC(C)=O)[C@@H](OC(C)=O)[C@H](OC(C)=O)[C@H]2OC(C)=O)OC=C(C(=O)OC)[C@H]1CC(=O)OCCc1ccc(OC)c(OC)c1` (stereo in doubt) belongs greater than 15 µM.
To `C=CCOC(=O)C[C@@H]1C(C(=O)OC)=CO[C@@H](O[C@@H]2O[C@H](COC(C)=O)[C@@H](OC(C)=O)[C@H](OC(C)=O)[C@H]2OC(C)=O)/C1=C/C` (stereo in doubt) belongs greater than 20 µM.
The result for `C/C=C1/[C@H](O[C@@H]2O[C@H](CO)[C@@H](O)[C@H](O)[C@H]2O)OC=C(C(=O)OC)[C@H]1CC(=O)OCc1ccccc1` (stereo in doubt) reads greater than 15 µM; that for `C=C(C)CCOC(=O)C[C@@H]1C(C(=O)OC)=CO[C@@H](O[C@@H]2O[C@H](CO)[C@@H](O)[C@H](O)[C@H]2O)/C1=C/C` (stereo in doubt), greater than 15 µM.
`C/C=C1/[C@H](O[C@@H]2O[C@H](CO)[C@@H](O)[C@H](O)[C@H]2O)OC=C(C(=O)OC)[C@H]1CC(=O)OCCCc1ccc(OC)c(OC)c1` (stereo in doubt) returned an IC50 greater than 20 µM.
The molecule `C/C=C1/[C@H](O[C@@H]2O[C@H](CO)[C@@H](O)[C@H](O)[C@H]2O)OC=C(C(=O)OC)[C@H]1CC(=O)OCCc1ccc(OC)cc1` (stereo in doubt) registered an IC50 greater than 20 µM.
In the case of `C/C=C1/[C@H](O[C@@H]2O[C@H](COC(C)=O)[C@@H](OC(C)=O)[C@H](OC(C)=O)[C@H]2OC(C)=O)OC=C(C(=O)OC)[C@H]1CC(=O)OCCCC` (stereo in doubt), the IC50 is greater than 15 µM.
Molecule `C/C=C1/[C@H](O[C@@H]2O[C@H](COC(C)=O)[C@@H](OC(C)=O)[C@H](OC(C)=O)[C@H]2OC(C)=O)OC=C(C(=O)O)[C@H]1CC(=O)OC` (stereo in doubt) registered an IC50 greater than 20 µM.
The result for `C/C=C1/[C@H](O[C@@H]2O[C@H](CO)[C@@H](O)[C@H](O)[C@H]2O)OC=C(C(=O)OC)[C@H]1CC(=O)OCc1ccc2c(c1)OCCO2` (stereo in doubt) reads greater than 15 µM; that for `C/C=C1/[C@H](O[C@@H]2O[C@H](CO)[C@@H](O)[C@H](O)[C@H]2O)OC=C(C(=O)OC)[C@H]1CC(=O)OC` (stereo in doubt), greater than 15 µM; that for `C/C=C1/[C@H](O[C@@H]2O[C@H](COC(C)=O)[C@@H](OC(C)=O)[C@H](OC(C)=O)[C@H]2OC(C)=O)OC=C(C(=O)OC)[C@H]1CC(=O)OCCc1ccc2c(c1)OCCO2` (stereo in doubt), greater than 15 µM.
The result for `C/C=C1/[C@H](O[C@@H]2O[C@H](COC(C)=O)[C@@H](OC(C)=O)[C@H](OC(C)=O)[C@H]2OC(C)=O)OC=C(C(=O)OC)[C@H]1CC(=O)OCc1ccco1` (stereo in doubt) reads greater than 15 µM.
The result for `C/C=C1/[C@H](O[C@@H]2O[C@H](CO)[C@@H](O)[C@H](O)[C@H]2O)OC=C(C(=O)OC)[C@H]1CC(=O)OCCc1ccc(F)cc1` (stereo in doubt) reads greater than 20 µM.
In the case of `C/C=C1/[C@H](O[C@@H]2O[C@H](COC(C)=O)[C@@H](OC(C)=O)[C@H](OC(C)=O)[C@H]2OC(C)=O)OC=C(C(=O)OC)[C@H]1CC(=O)OCCC(C)C` (stereo in doubt), the IC50 is greater than 15 µM.
`C/C=C1/[C@H](O[C@@H]2O[C@H](COC(C)=O)[C@@H](OC(C)=O)[C@H](OC(C)=O)[C@H]2OC(C)=O)OC=C(C(=O)OC)[C@H]1CC(=O)OCCCc1ccc(OC)c(OC)c1` (stereo in doubt) returned an IC50 greater than 20 µM.
To `C/C=C1/[C@H](O[C@@H]2O[C@H](CO)[C@@H](O)[C@H](O)[C@H]2O)OC=C(C(=O)OC)[C@H]1CC(=O)NCCC` (stereo in doubt) belongs greater than 20 µM; to `C/C=C1/[C@H](O[C@@H]2O[C@H](CO)[C@@H](O)[C@H](O)[C@H]2O)OC=C(C(=O)OC)[C@H]1CC(=O)OCCc1ccc([N+](=O)[O-])cc1` (stereo in doubt), greater than 20 µM.
Turning to `C#CCOC(=O)C[C@@H]1C(C(=O)OC)=CO[C@@H](O[C@@H]2O[C@H](COC(C)=O)[C@@H](OC(C)=O)[C@H](OC(C)=O)[C@H]2OC(C)=O)/C1=C/C` (stereo in doubt), the IC50 was greater than 15 µM.
With `C/C=C1/[C@H](O[C@@H]2O[C@H](COC(C)=O)[C@@H](OC(C)=O)[C@H](OC(C)=O)[C@H]2OC(C)=O)OC=C(C(=O)OC)[C@H]1CC(=O)OCc1ccccc1` (stereo in doubt), the IC50 is greater than 15 µM.
`C/C=C1/[C@H](O[C@@H]2O[C@H](COC(C)=O)[C@@H](OC(C)=O)[C@H](OC(C)=O)[C@H]2OC(C)=O)OC=C(C(=O)OC)[C@H]1CC(=O)OCc1ccc2c(c1)OCCO2` (stereo in doubt) returned an IC50 greater than 15 µM.
To `C/C=C1/[C@H](O[C@@H]2O[C@H](COC(C)=O)[C@@H](OC(C)=O)[C@H](OC(C)=O)[C@H]2OC(C)=O)OC=C(C(=O)OC)[C@H]1CC(=O)OCC` (stereo in doubt) belongs greater than 15 µM; to `C/C=C1/[C@H](O[C@@H]2O[C@H](CO)[C@@H](O)[C@H](O)[C@H]2O)OC=C(C(=O)OC)[C@H]1CC(=O)OCCc1ccc2c(c1)OCCO2` (stereo in doubt), greater than 20 µM.
The result for `C/C=C1/[C@H](O[C@@H]2O[C@H](CO)[C@@H](O)[C@H](O)[C@H]2O)OC=C(C(=O)OC)[C@H]1CC(=O)OCc1ccco1` (stereo in doubt) reads greater than 15 µM; that for `C/C=C1/[C@H](O[C@@H]2O[C@H](COC(C)=O)[C@@H](OC(C)=O)[C@H](OC(C)=O)[C@H]2OC(C)=O)OC=C(C(=O)OC)[C@H]1CC(=O)OCCc1ccc(F)cc1` (stereo in doubt), greater than 20 µM; that for `C/C=C1/[C@H](O[C@@H]2O[C@H](CO)[C@@H](O)[C@H](O)[C@H]2O)OC=C(C(=O)OC)[C@H]1CC(=O)OCCCC` (stereo in doubt), greater than 15 µM.
Take `C/C=C1/[C@H](O[C@@H]2O[C@H](COC(C)=O)[C@@H](OC(C)=O)[C@H](OC(C)=O)[C@H]2OC(C)=O)OC=C(C(=O)OC)[C@H]1CC(=O)OCc1ccc(OC)c(OC)c1` (stereo in doubt): the IC50 was greater than 15 µM.
In the case of `C/C=C1/[C@H](O[C@@H]2O[C@H](COC(C)=O)[C@@H](OC(C)=O)[C@H](OC(C)=O)[C@H]2OC(C)=O)OC=C(C(=O)OC)[C@H]1CC(=O)OC` (stereo in doubt), the IC50 is greater than 15 µM.
`C/C=C1/[C@H](O[C@@H]2O[C@H](CO)[C@@H](O)[C@H](O)[C@H]2O)OC=C(C(=O)OC)[C@H]1CC(=O)OCCC` (stereo in doubt) came in with an IC50 greater than 15 µM.
The result for `C/C=C1/[C@H](O[C@@H]2O[C@H](COC(C)=O)[C@@H](OC(C)=O)[C@H](OC(C)=O)[C@H]2OC(C)=O)OC=C(C(=O)OC)[C@H]1CC(=O)SCCC` (stereo in doubt) reads greater than 15 µM; that for `C/C=C1/[C@H](O[C@@H]2O[C@H](COC(C)=O)[C@@H](OC(C)=O)[C@H](OC(C)=O)[C@H]2OC(C)=O)OC=C(C(=O)OC)[C@H]1CC(=O)OCCc1ccc([N+](=O)[O-])cc1` (stereo in doubt), greater than 20 µM; that for `C#CCOC(=O)C[C@@H]1C(C(=O)OC)=CO[C@@H](O[C@@H]2O[C@H](CO)[C@@H](O)[C@H](O)[C@H]2O)/C1=C/C` (stereo in doubt), greater than 15 µM.
To `C/C=C1/[C@H](O[C@@H]2O[C@H](CO)[C@@H](O)[C@H](O)[C@H]2O)OC=C(C(=O)OC)[C@H]1CC(=O)OCc1ccc(OC)c(OC)c1` (stereo in doubt) belongs greater than 15 µM; to `C/C=C1/[C@H](O[C@@H]2O[C@H](COC(C)=O)[C@@H](OC(C)=O)[C@H](OC(C)=O)[C@H]2OC(C)=O)OC=C(C(=O)OC)[C@H]1CC(=O)SCCc1ccccc1` (stereo in doubt), greater than 15 µM; to `OCCc1ccc(O)c(O)c1` [HYDROXYTYROSOL], 201 µM.
The result for `C/C=C1/[C@H](O[C@@H]2O[C@H](CO)[C@@H](O)[C@H](O)[C@H]2O)OC=C(C(=O)OC)[C@H]1CC(=O)OCCc1ccc(O)cc1` [LIGSTROSIDE] reads greater than 20 µM.
